Test results reported in ChEMBL document CHEMBL3232791, “Synthesis and antibacterial evaluation of amino acid-antibiotic conjugates” (2014).

Assays:
Assay type in all cases: functional
[1] = system: Pseudomonas aeruginosa; experiment: Antibacterial activity against Pseudomonas aeruginosa PAO1 assessed as growth inhibition at 20 ug/ml after 16 hrs by spectrophotometric analysis; conditions: PAO1, 16 h, read-out: GI
Method in brief: (§1)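 Growth inhibition read as OD600 on 300 µL culture samples, with untreated control cultures taken as maximum growth. Percent inhibition = (OD600 control − OD600 treated) × 100 / OD600 control. Parent antibiotics and their conjugates were run in parallel at three concentrations per compound, in biological duplicate.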

[2] = system: Staphylococcus aureus; experiment: Antibacterial activity against Staphylococcus aureus RN4220 assessed as growth inhibition at 2 ug/ml after 16 hrs by spectrophotometric analysis; conditions: RN4220, 16 h, read-out: GI; method in brief: as §1
[3] = system: Staphylococcus aureus; experiment: Antibacterial activity against Staphylococcus aureus RN4220 assessed as growth inhibition at 8 ug/ml after 16 hrs by spectrophotometric analysis; conditions: RN4220, 16 h, read-out: GI; method in brief: as §1
[4] = system: Bacillus subtilis; experiment: Antibacterial activity against Bacillus subtilis 168 assessed as growth inhibition at 0.2 ug/ml after 16 hrs by spectrophotometric analysis; conditions: subsp. subtilis str. 168, 16 h, read-out: GI; method in brief: as §1
[5] = system: Escherichia coli; experiment: Antibacterial activity against Escherichia coli DH5alpha assessed as growth inhibition at 0.5 ug/ml after 16 hrs by spectrophotometric method; conditions: DH5[alpha], read-out: GI; method in brief: as §1
[6] = system: Escherichia coli; experiment: Antibacterial activity against Escherichia coli DH5alpha assessed as growth inhibition at 0.0635 ug/ml after 16 hrs by spectrophotometric method; conditions: DH5[alpha], read-out: GI; method in brief: as §1
[7] = system: Pseudomonas aeruginosa; experiment: Antibacterial activity against Pseudomonas aeruginosa PAO1 assessed as growth inhibition at 40 ug/ml after 16 hrs by spectrophotometric analysis; conditions: PAO1, 16 h, read-out: GI; method in brief: as §1
[8] = system: Bacillus subtilis; experiment: Antibacterial activity against Bacillus subtilis 168 assessed as growth inhibition at 0.1 ug/ml after 16 hrs by spectrophotometric analysis; conditions: subsp. subtilis str. 168, 16 h, read-out: GI; method in brief: as §1
[9] = system: Staphylococcus aureus; experiment: Antibacterial activity against Staphylococcus aureus RN4220 assessed as growth inhibition at 4 ug/ml after 16 hrs by spectrophotometric analysis; conditions: RN4220, 16 h, read-out: GI; method in brief: as §1
[10] = system: Escherichia coli; experiment: Antibacterial activity against Escherichia coli DH5alpha assessed as growth inhibition at 0.125 ug/ml after 16 hrs by spectrophotometric method; conditions: DH5[alpha], read-out: GI; method in brief: as §1
[11] = system: Bacillus subtilis; experiment: Antibacterial activity against Bacillus subtilis 168 assessed as growth inhibition at 0.4 ug/ml after 16 hrs by spectrophotometric analysis; conditions: subsp. subtilis str. 168, 16 h, read-out: GI; method in brief: as §1
[12] = system: Pseudomonas aeruginosa; experiment: Antibacterial activity against Pseudomonas aeruginosa PAO1 assessed as growth inhibition at 10 ug/ml after 16 hrs by spectrophotometric analysis; conditions: PAO1, 16 h, read-out: GI; method in brief: as §1
[13] = system: Staphylococcus aureus; experiment: Antibacterial activity against Staphylococcus aureus RN4220 assessed as growth inhibition at 60 ug/ml after 16 hrs by spectrophotometric analysis; conditions: RN4220, 16 h, read-out: GI; method in brief: as §1
[14] = system: Staphylococcus aureus; experiment: Antibacterial activity against Staphylococcus aureus RN4220 assessed as growth inhibition at 120 ug/ml after 16 hrs by spectrophotometric analysis; conditions: RN4220, 16 h, read-out: GI; method in brief: as §1
[15] = system: Escherichia coli; experiment: Antibacterial activity against Escherichia coli DH5alpha assessed as growth inhibition at 75 ug/ml after 16 hrs by spectrophotometric method; conditions: DH5[alpha], read-out: GI; method in brief: as §1
[16] = system: Staphylococcus aureus; experiment: Antibacterial activity against Staphylococcus aureus RN4220 assessed as growth inhibition at 240 ug/ml after 16 hrs by spectrophotometric analysis; conditions: RN4220, 16 h, read-out: GI; method in brief: as §1
[17] = system: Escherichia coli; experiment: Antibacterial activity against Escherichia coli DH5alpha assessed as growth inhibition at 50 ug/ml after 16 hrs by spectrophotometric method; conditions: DH5[alpha], read-out: GI; method in brief: as §1
[18] = system: Escherichia coli; experiment: Antibacterial activity against Escherichia coli DH5alpha assessed as growth inhibition at 40 ug/ml after 16 hrs by spectrophotometric method; conditions: DH5[alpha], read-out: GI; method in brief: as §1

| SMILES | inhibition of growth at 20 µg/mL [1] [%] | inhibition of growth at 2 µg/mL [2] [%] | inhibition of growth at 8 µg/mL [3] [%] | inhibition of growth at 0.2 µg/mL [4] [%] | inhibition of growth at 0.5 µg/mL [5] [%] | inhibition of growth at 0.0635 µg/mL [6] [%] | inhibition of growth at 40 µg/mL [7] [%] | inhibition of growth at 0.1 µg/mL [8] [%] | inhibition of growth at 4 µg/mL [9] [%] | inhibition of growth at 0.125 µg/mL [10] [%] | inhibition of growth at 0.4 µg/mL [11] [%] | inhibition of growth at 10 µg/mL [12] [%] | inhibition of growth at 60 µg/mL [13] [%] | inhibition of growth at 120 µg/mL [14] [%] | inhibition of growth at 75 µg/mL [15] [%] | inhibition of growth at 240 µg/mL [16] [%] | inhibition of growth at 50 µg/mL [17] [%] | inhibition of growth at 40 µg/mL [18] [%] |
| --- | --- | --- | --- | --- | --- | --- | --- | --- | --- | --- | --- | --- | --- | --- | --- | --- | --- | --- |
| O=C(NCCCC[C@H](NC(=O)OCc1ccccc1)C(=O)N1CCN(c2cc3c(cc2F)c(=O)c(C(=O)O)cn3C2CC2)CC1)OCc1ccccc1 | 89.7 | 39.3 | 62.9 | 12.7 | 38.9 | -0.2 | 84.2 | 9.59 | 51.6 | 4.12 | 40.4 | 87.1 |  |  |  |  |  |  |
| O=C(NCC(=O)N1CCN(c2cc3c(cc2F)c(=O)c(C(=O)O)cn3C2CC2)CC1)OCc1ccccc1 | -1.56 | 45.7 | 70.8 | 16.2 | 2.25 | 1.86 | 45 | 18.5 | 50.3 | -2.17 | 94.2 | -14 |  |  |  |  |  |  |
| O=C(O)c1cn(C2CC2)c2cc(N3CCNCC3)c(F)cc2c1=O [CIPROFLOXACIN] | 91 | 48.4 | 75.3 |  | 77 | 32.5 | 89.8 | 30.4 | 63.9 | 52.3 | 94.3 | 91.8 |  |  |  |  |  |  |
| C[C@H](NC(=O)OCc1ccccc1)C(=O)N1CCN(c2cc3c(cc2F)c(=O)c(C(=O)O)cn3C2CC2)CC1 | -2.13 | 23.2 | 55.8 | 42.3 | -1.86 | -0.72 | 58.2 | 12.6 | 46.1 | -2.93 | 91.9 | -13.3 |  |  |  |  |  |  |
| O=C(N[C@@H](Cc1ccccc1)C(=O)Nc1ccc(S(=O)(=O)Nc2ncccn2)cc1)OCc1ccccc1 |  |  |  |  |  |  |  |  |  |  |  |  | -8.23 | 18.2 | 3.46 | 29.1 | 0.05 | 0.39 |
| O=C(C[C@H](NC(=O)OCc1ccccc1)C(=O)Nc1ccc(S(=O)(=O)Nc2ncccn2)cc1)OCc1ccccc1 |  |  |  |  |  |  |  |  |  |  |  |  | -17.6 | -2.44 | 4.72 | 3.48 | 3.75 | 4.72 |
